Screening data from PubChem BioAssay.
A selection: hits, their analogues and other compounds. The true share with any hit is near 2.9%.
TRPC4 potent = TRPC4 (mouse) allosteric potentiation | actives 0.42% (n = 310,000) | HEK293 TRPC4beta/mu-opioid, DAMGO EC20, Fluo-4 Ca2+ flux; stronger effect = higher value | Q9QUQ5 | B-score at 10 µM;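 active means B-score of calcium response area above 5 SD of library B-scores, with initial fluorescence ratio within 5 SD of library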;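 further: B-score of integrated fluorescence ratio over time as area under calcium response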
Kir21 inh = blocks the mouse Kir2.1 inward-rectifier potassium channel; B-score at 10 µM; P35561; HEK293-Kir2.1, FluxOR thallium flux fluorescence; stronger effect = lower value; actives 0.85% (n = 310,000);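 active means fluorescence ratio B-score at or below minus 3 SD of library scores, with starting-brightness B-score within 2 SD, cut at about -4.2 in these data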;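 further: channel flux triggered by added potassium and thallium sulfate stimulus; B-score of peak minus minimum fluorescence over baseline after thallium stimulus; more negative B-score means stronger Kir2.1 block with less thallium influx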
Target sequence (P35561 whole entry, looked up): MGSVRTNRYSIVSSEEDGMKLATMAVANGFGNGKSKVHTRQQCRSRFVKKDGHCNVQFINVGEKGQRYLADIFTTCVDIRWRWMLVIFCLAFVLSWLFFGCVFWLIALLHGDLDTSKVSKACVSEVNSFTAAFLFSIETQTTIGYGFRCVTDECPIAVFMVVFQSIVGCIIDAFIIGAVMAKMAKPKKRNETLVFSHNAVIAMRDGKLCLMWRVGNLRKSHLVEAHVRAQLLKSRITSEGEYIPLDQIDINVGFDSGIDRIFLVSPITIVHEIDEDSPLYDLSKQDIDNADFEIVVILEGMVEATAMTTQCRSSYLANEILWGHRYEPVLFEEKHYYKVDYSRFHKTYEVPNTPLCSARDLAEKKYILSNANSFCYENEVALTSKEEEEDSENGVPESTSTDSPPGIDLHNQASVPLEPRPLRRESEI
TRPC4 block = inhibitors of mouse TRPC4 channel. Q9QUQ5. HEK293 TRPC4beta/mu-opioid, DAMGO-evoked Fluo4 calcium flux; stronger effect = lower value. B-score at 10 µM. actives 0.39% (n = 300,000). AID 2247;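 active means B-score over 3 SD under the library average, no early fluorescence shift, positive overall ratio signal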
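test system = HEK293 cells with stable TRPC4beta plus mu-opioid receptor expression | detection = Fluo4 Ca2+ flux fluorescence | read-out = integrated fluorescence ratio relative to baseline, converted to per-well B score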
TRPC4 act = TRPC4 (mouse) channel activation | B-score at 10 µM | Q9QUQ5 | AID 2237 | actives 0.49% (n = 310,000) | HEK293 TRPC4beta/mu-opioid, Fluo4 calcium fluorescence; stronger effect = higher value;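 active means B-score above 5 SD of library B-scores, and initial fluorescence ratio not above library mean plus 5 SD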;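 further: positive B-score marks a calcium rise read as TRPC4 activation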
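System – HEK293 cells stably co-expressing mouse TRPC4beta and mu-opioid receptor · Signal – Fluo4 calcium-sensitive dye fluorescence, kinetic, 1 Hz baseline · Benchmarks – buffer (low) and maximal DAMGO (high) · Read-out – B score of integrated fluorescence ratio per well · Incubation – dye loading 45 min room temperature, 110 s kinetic read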
TRPC6 act = mouse TRPC6 channel activation. Q61143. HEK293-TRPC6 membrane potential dye fluorescence; stronger effect = higher value. B-score at 10 µM. actives 0.13% (n = 310,000);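 active means B-score of the integrated fluorescence ratio above library mean plus 3 SD, and starting fluorescence ratio within library mean plus 5 SD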;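 further: higher score means more depolarization so channel activation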
TRPC6 inh = mouse TRPC6 channel inhibition; Q61143; actives 1.1% (n = 310,000); HEK293-TRPC6, membrane potential dye, ACh-evoked depolarization; stronger effect = lower value; B-score at 10 µM;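 active means B-score under library mean minus 3 SD, initial fluorescence not abnormally high, positive integrated signal ratio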;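 further: B-score derived from integrated fluorescence ratio over the kinetic read; more negative B-score means stronger inhibition of depolarization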
An asterisk follows results filed as active; i = inactive.

SMILES | TRPC4 potent | Kir21 inh | TRPC4 block | TRPC4 act | TRPC6 act | TRPC6 inh
Cc1ccc2nc(C)cc(Nc3ccc([N+](=O)[O-])cc3)c2c1 | i | 1.05 | i | i | i | i
CC(=O)C1=C(S(=O)(=O)c2ccc(C)cc2)CS(=O)(=O)C1 | i | -3.37 | -7* | i | i | i
CN(C)CCCNc1cc(C(C)(C)C)nc2c(-c3ccccc3)cnn12 | i | -4.85* | i | i | i | i
CN(C)c1ccc(/C=C/C(=O)c2cccc(Br)c2)cc1 | 18* | -10.6 | i | 99* | i | i
CC1CC(C)CN(S(=O)(=O)c2cccc3cccnc23)C1 (configuration not stated) | i | -5.22* | i | i | i | i
Cc1ccc(CN2CCC(c3nc4ccc(Cl)cc4[nH]3)CC2)cc1 | i | -9.98* | i | i | i | i
COc1ccc(CNCCC(c2ccc(OC)cc2)c2ccccc2OC)cc1 (configuration not stated) | i | -10.8* | i | i | i | i
CSc1cccc(CN2CCC(Oc3cccc(C(=O)N4CCCC4)c3)CC2)c1 | i | -4.76* | i | i | i | i
Cc1cc(C)n(C(=O)c2c([N+](=O)[O-])c(C)nn2C)n1 | i | -3.76 | i | i | i | i
COc1ccc(C2=CSC3=NCCN23)cc1OC | i | -0.19 | i | i | i | i
CCOC(=O)c1c(CN2CCCCC2)n(C)c2cc(Br)c(OC)cc12 | i | -0.37 | i | i | i | i
NS(=O)(=O)c1ccc(CCNC(=O)c2ccc3c(c2)OCCO3)cc1 | i | 0.21 | i | i | i | i
CCOC(=O)c1c(C)nc2ccccc2c1-c1ccccc1 | i | -5.93* | i | i | i | i
CC1CC(C)CN(C(=O)Cn2nnc(-c3ccc(Br)cc3)n2)C1 (configuration not stated) | i | 3.11 | i | i | i | i
CCN1CCN(c2ccc(S(=O)(=O)N3CCCCC3)cc2NC(=O)c2cccc(F)c2)CC1 | 17* | -0.4 | i | i | i | i
CCOC(=O)c1ccc(COc2ccc(C(C)C)cc2)o1 | i | -0.21 | i | i | i | i
Cc1ccc(C)c2[nH]c(=O)c(C(c3nnnn3C3CCCC3)N3CCOCC3)cc12 (configuration not stated) | 23* | -1.76 | i | i | i | i
CN(C)C(CNC(=O)Cc1cccc(C(F)(F)F)c1)c1ccco1 (configuration not stated) | i | -0.49 | i | 90* | i | i
Cc1cc(C)c(OCCOCCN2CCN(C)CC2)c(Cl)c1 | i | 0.82 | i | i | i | i
CCOc1ccc(Oc2ccc(Cl)cc2N)cc1 | i | 0.04 | i | i | i | i
CCOc1cc(CNc2ccc(O)cc2)ccc1OCc1ccc(Cl)cc1Cl | i | 2.24 | i | i | i | i
CN(Cc1c(F)cccc1Cl)C(=O)CCc1c[nH]c2ccccc12 | i | -3.55 | i | i | i | i
O=c1ccc(OCCOc2ccccc2)nn1-c1ccccc1 | 17* | 0.07 | i | i | i | i
